Test results reported in ChEMBL document CHEMBL5257094, “Synthesis and analysis of novel catecholic ligands as inhibitors of catechol-O-methyltransferase” (Bioorg Med Chem Lett, 2023).
The source made the active and inactive calls. The calls are words filed in the database; no cut-off is given here.

Columns and labels:
[1] = biological target: T1, Catechol O-methyltransferase (Homo sapiens) (UniProt P21964); experiment: Inhibition of S-COMT (unknown origin) assessed as scopoletin formation by measuring fluorescence using 6,7-dihydroxycoumarin as substrate at 100 uM and measured for 60 mins by fluorescence based microplate reader assay
T1 sequence (whole entry): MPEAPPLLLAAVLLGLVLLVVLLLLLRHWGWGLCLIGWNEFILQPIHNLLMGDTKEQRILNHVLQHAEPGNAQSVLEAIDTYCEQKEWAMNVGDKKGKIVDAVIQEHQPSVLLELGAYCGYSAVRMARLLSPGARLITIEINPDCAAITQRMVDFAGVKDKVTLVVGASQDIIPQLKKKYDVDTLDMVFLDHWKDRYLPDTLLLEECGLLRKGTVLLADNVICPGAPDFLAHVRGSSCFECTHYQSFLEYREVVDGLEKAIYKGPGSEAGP
In short: (§1)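 Soluble COMT (S-COMT) activity was run at 37 °C and pH 7.4. The substrate was aesculetin (6,7-dihydroxycoumarin) at 6 μM, which methylation converts to fluorescent scopoletin. Fluorescence was read over 60 min. Test catechols were added at 10 μM or 100 μM. Each was assayed at least in triplicate, and the signal was normalized to the no-inhibitor aesculetin fluorescence.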

[2] = biological target: T1, Catechol O-methyltransferase (Homo sapiens); experiment: Inhibition of S-COMT (unknown origin) assessed as scopoletin formation by measuring fluorescence using 6,7-dihydroxycoumarin as substrate at 10 uM and measured for 60 mins by fluorescence based microplate reader assay; in short: as §1
[3] = Stability of compound in phosphate buffer at 7.4 assessed as drug degradation incubated for 1 hr by HPLC analysis; assay type: physicochemical; conditions: for Stability: buffer, pH 7.4, 1 h; for degraded at 1 h: phosphate buffer, pH 7.4, read-out: Drug degradation
In short: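 Compounds were incubated at assay conditions, 37 °C in phosphate buffer at pH 7.4, for 1 hour. Degradation was then assessed by HPLC analysis.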

[4] = Dissociation constant, pKa of compound pH 3.01 to 12.36 at 0.2 mM by spectroscopic analysis; assay type: physicochemical
In short: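 Five-buffer series in which CHES replaced Borax over pH 8.2–10.8, with KCl buffers added to widen the range. Compound dissolved in each buffer across pH 3.01–12.36 to a final 0.2 mM. Absorbance was read, normalized, and fitted to give the first and, where determinable, second catechol hydroxyl pKa.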

N#Cc1cc(O)c(O)cc1CCN
inhibition [1]: 30%
inhibition [2]: inactive
Stability [3]: Stable

N#Cc1ccc(O)c(O)c1
pKa at 200 µM [4]: 7.45
inhibition [1]: Active
inhibition [2]: inactive
Stability [3]: Stable

N#CCc1ccc(O)c(O)c1
pKa at 200 µM [4]: 9.6
inhibition [1]: Active
inhibition [2]: inactive
Stability [3]: Stable

N#CCCc1ccc(O)c(O)c1
inhibition [1]: Active
inhibition [2]: inactive
Stability [3]: Unstable

NCCc1cc(O)c(O)cc1Br
inhibition [1]: inactive
inhibition [2]: inactive
Stability [3]: Stable

N#CCc1cc(O)c(O)cc1[N+](=O)[O-]
pKa at 200 µM [4]: 6.23
inhibition [1]: Active
inhibition [2]: Active
degraded at 1 h [3]: < 5%

NCCc1cc(O)c(O)cc1[N+](=O)[O-]
pKa at 200 µM [4]: 6.33
inhibition [1]: 50%
inhibition [2]: inactive
Stability [3]: Stable

Oc1cc2c(cc1O)CNCC2
inhibition [1]: inactive
inhibition [2]: inactive
Stability [3]: Unstable

NCCc1ccc(O)c(O)c1 [DOPAMINE]
pKa at 200 µM [4]: 8.66
Stability [3]: Stable

NCCc1cc(O)c(O)cc1O [OXIDOPAMINE]
inhibition [1]: Active
inhibition [2]: inactive
degraded at 1 h [3]: > 40%

N#CCCc1cc(O)c(O)cc1[N+](=O)[O-]
inhibition [1]: Active
inhibition [2]: inactive
Stability [3]: Stable

NCCc1cc(O)c(O)cc1C(=O)O
inhibition [1]: inactive
inhibition [2]: inactive
Stability [3]: Stable
